Measured values: ChEMBL document CHEMBL5136969, “A niclosamide-tobramycin hybrid adjuvant potentiates cefiderocol against P. aeruginosa” (2021)
≈ marks a conversion by molar mass, not a printed value. Calls of active or inactive are those of the source. No cut-off for these calls is given here.

How the values were obtained:
Escherichia coli [1] = assay: Potentiation of moxifloxacin-induced antibiotic activity against Escherichia coli ATCC 25922 assessed as MIC fold reduction at 8 ug/ml after 18 hrs by microbroth dilution method; assay type: functional; settings: dose 8 µg/ml
In short: (§1)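 Adjuvant held at a fixed 8 μg/mL while the antibiotic was 2-fold serially diluted in Mueller-Hinton broth (MHB), per CLSI microbroth dilution. Overnight cultures were adjusted in saline to 0.5 McFarland, then diluted 1:50 in MHB to about 5 × 10^5 CFU/mL final, and incubated 18 h at 37 °C. MIC was the lowest concentration with no visible turbidity, confirmed at 590 nm. Fold potentiation = MIC alone / MIC with adjuvant.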

Escherichia coli [2] = assay: Potentiation of vancomycin-induced antibiotic activity against Escherichia coli ATCC 25922 assessed as MIC fold reduction at 8 ug/ml after 18 hrs by microbroth dilution method; assay type: functional; settings: dose 8 µg/ml
Pseudomonas aeruginosa [3] = assay: Potentiation of tobramycin-induced antibiotic activity against Pseudomonas aeruginosa PAO1 assessed as MIC fold reduction at 8 ug/ml after 18 hrs by microbroth dilution method; assay type: functional; settings: dose 8 µg/ml
Escherichia coli [4] = assay: Potentiation of colistin-induced antibiotic activity against Escherichia coli ATCC 25922 assessed as MIC fold reduction at 8 ug/ml after 18 hrs by microbroth dilution method; assay type: functional; settings: dose 8 µg/ml; in short: as §1
Acinetobacter baumannii [5] = assay: Potentiation of niclosamide-induced antibiotic activity against Acinetobacter baumannii ATCC 17978 assessed as MIC fold reduction at 8 ug/ml after 18 hrs by microbroth dilution method; assay type: functional; settings: dose 8 µg/ml
Pseudomonas aeruginosa [6] = assay: Potentiation of cefiderocol-induced antibiotic activity against Pseudomonas aeruginosa PAO1 assessed as MIC fold reduction at 8 ug/ml after 18 hrs by microbroth dilution method; assay type: functional; settings: dose 8 µg/ml
In short: (§2)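 Initial screen in MHB using a fixed 8 μg mL−1 of adjuvant combined with each antibiotic under 2-fold dilution. Broth microdilution used about 5 × 10^5 CFU/mL at 37 °C for 18 h, with visible turbidity read and confirmed at 590 nm. Fold-potentiation = antibiotic MIC alone ÷ antibiotic MIC with adjuvant.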

Escherichia coli [7] = assay: Potentiation of aztreonam-induced antibiotic activity against Escherichia coli ATCC 25922 assessed as MIC fold reduction at 8 ug/ml after 18 hrs by microbroth dilution method; assay type: functional; settings: dose 8 µg/ml; in short: as §2
Pseudomonas aeruginosa [8] = assay: Potentiation of erythromycin-induced antibiotic activity against Pseudomonas aeruginosa PAO1 assessed as MIC fold reduction at 8 ug/ml after 18 hrs by microbroth dilution method; assay type: functional; settings: dose 8 µg/ml; in short: as §1
Acinetobacter baumannii [9] = assay: Potentiation of fosfomycin-induced antibiotic activity against Acinetobacter baumannii ATCC 17978 assessed as MIC fold reduction at 8 ug/ml after 18 hrs by microbroth dilution method; assay type: functional; settings: dose 8 µg/ml; in short: as §1
Pseudomonas aeruginosa [10] = assay: Potentiation of linezolid-induced antibiotic activity against Pseudomonas aeruginosa PAO1 assessed as MIC fold reduction at 8 ug/ml after 18 hrs by microbroth dilution method; assay type: functional; settings: dose 8 µg/ml; in short: as §1
Acinetobacter baumannii [11] = assay: Potentiation of linezolid-induced antibiotic activity against Acinetobacter baumannii ATCC 17978 assessed as MIC fold reduction at 8 ug/ml after 18 hrs by microbroth dilution method; assay type: functional; settings: dose 8 µg/ml; in short: as §1
Pseudomonas aeruginosa [12] = assay: Potentiation of trimethoprim-induced antibiotic activity against Pseudomonas aeruginosa PAO1 assessed as MIC fold reduction at 8 ug/ml after 18 hrs by microbroth dilution method; assay type: functional; settings: dose 8 µg/ml
Acinetobacter baumannii [13] = assay: Potentiation of cotrimoxazole-induced antibiotic activity against Acinetobacter baumannii ATCC 17978 assessed as MIC fold reduction at 8 ug/ml after 18 hrs by microbroth dilution method; assay type: functional; settings: dose 8 µg/ml; in short: as §1
Acinetobacter baumannii [14] = assay: Antibacterial activity against Acinetobacter baumannii ATCC 17978 assessed as reduction in bacterial growth after 18 hrs by microbroth dilution method; assay type: functional
In short: (§3)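 CLSI microbroth dilution in MHB. Overnight cultures were adjusted to 0.5 McFarland in saline, diluted 1:50, and inoculated at about 5 × 10^5 CFU/mL. Agents were 2-fold serially diluted and incubated 18 h at 37 °C. MIC is the lowest concentration without visible turbidity, confirmed by absorbance at 590 nm. Medium with and without cells served as controls.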

Escherichia coli [15] = assay: Antibacterial activity against Escherichia coli ATCC 25922 assessed as reduction in bacterial growth after 18 hrs by microbroth dilution method; assay type: functional; in short: as §3
Staphylococcus aureus = assay: Antibacterial activity against Staphylococcus aureus ATCC 29213 assessed as reduction in bacterial growth after 18 hrs by microbroth dilution method; assay type: functional
In short: (§4)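 CLSI broth microdilution. Overnight cultures were adjusted in saline to 0.5 McFarland, diluted 1:50 in Mueller-Hinton broth (MHB), and inoculated at about 5 × 10^5 CFU/mL. Agents were 2-fold serially diluted in MHB, mixed 1:1 with inoculum, and held at 37 °C for 18 h. MIC was the lowest concentration with no visible turbidity, confirmed at 590 nm.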

Pseudomonas aeruginosa [16] = assay: Potentiation of cefotaxime-induced antibiotic activity against […] Pseudomonas aeruginosa PAO1 assessed as MIC fold reduction at 8 ug/ml after 18 hrs by microbroth dilution method; assay type: functional, organism-based; settings: dose 8.0 µg/ml; in short: as §1
Pseudomonas aeruginosa [17] = assay: Antibacterial activity against […] Pseudomonas aeruginosa PAO1 assessed as reduction in bacterial growth after 18 hrs by microbroth dilution method; assay type: functional
In short: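 Broth microdilution per CLSI in Mueller-Hinton broth (MHB). Overnight cultures were adjusted to 0.5 McFarland in saline, diluted 1:50 in MHB, and added at about 5 × 10^5 CFU/mL final to equal volumes of 2-fold serial dilutions of agent. Incubation was 18 h at 37 °C. MIC was the lowest concentration with no visible turbidity, confirmed by absorbance at 590 nm.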

Pseudomonas aeruginosa [18] = assay: Antibacterial activity against MDR clinical isolate Pseudomonas aeruginosa PA101885 assessed as reduction in bacterial growth after 18 hrs by microbroth dilution method; assay type: functional; in short: as §4
Pseudomonas aeruginosa [19] = assay: Antibacterial activity against MDR clinical isolate Pseudomonas aeruginosa PA86052 assessed as reduction in bacterial growth after 18 hrs by microbroth dilution method; assay type: functional; in short: as §4
Pseudomonas aeruginosa [20] = assay: Antibacterial activity against MDR clinical isolate Pseudomonas aeruginosa PA264 assessed as reduction in bacterial growth after 18 hrs in presence of cefiderocol by microbroth dilution method; assay type: functional
In short: (§5)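 Checkerboard in MHB. Cefiderocol was 2-fold serially diluted along one axis and the adjuvant along the other. Inoculum was prepared from 0.5 McFarland saline suspensions diluted 1:50 in MHB, giving about 5 × 10^5 CFU/mL final. Plates ran 18 h at 37 °C, with turbidity confirmed at 590 nm. FIC = combination MIC ÷ MIC alone for each agent, and FIC index = sum of both. Interpretation: ≤0.5 synergy, >0.5–4 additive, >4 antagonism.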

Acinetobacter baumannii [21] = assay: Antibacterial activity against Acinetobacter baumannii AB92247 assessed as reduction in bacterial growth after 18 hrs in presence of cefiderocol by microbroth dilution method; assay type: functional
In short: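 Checkerboard in Mueller-Hinton broth: cefiderocol 2-fold diluted on one axis, adjuvant 2-fold on the other. Overnight cultures were adjusted to 0.5 McFarland in saline, diluted 1:50 in MHB, and inoculated at about 5 × 10^5 CFU/mL. Incubation was 18 h at 37 °C. Turbidity was read visually and confirmed at 590 nm. FIC index = FIC of antibiotic + FIC of adjuvant; ≤0.5 synergy, >4 antagonism.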

Enterobacter cloacae = assay: Antibacterial activity against Enterobacter cloacae 121187 assessed as reduction in bacterial growth after 18 hrs by microbroth dilution method; assay type: functional; in short: as §3
Klebsiella pneumoniae = assay: Antibacterial activity against Klebsiella pneumoniae KP116381 assessed as potentiation of cefiderocol antibacterial activity by measuring FIC after 18 hrs by microbroth dilution method; assay type: functional; in short: as §5

NC[C@H]1O[C@H](O[C@H]2[C@H](OCCCCc3cn(-c4ccc(NC(=O)c5cc(Cl)ccc5O)cc4)nn3)[C@@H](O[C@H]3O[C@H](CO)[C@@H](O)[C@H](N)[C@H]3O)[C@H](N)C[C@@H]2N)[C@H](N)C[C@@H]1O
fold change (FC) (Escherichia coli [1]): 4
fold change (FC) (Escherichia coli [2]): 4
fold change (FC) (Pseudomonas aeruginosa [3]): 4
fold change (FC) (Escherichia coli [4]): 4
fold change (FC) (Acinetobacter baumannii [5]): 4
fold change (FC) (Pseudomonas aeruginosa [6]): 4
fold change (FC) (Escherichia coli [7]): 4
fold change (FC) (Pseudomonas aeruginosa [8]): 4
fold change (FC) (Acinetobacter baumannii [9]): 4
fold change (FC) (Pseudomonas aeruginosa [10]): 4
fold change (FC) (Acinetobacter baumannii [11]): 4
fold change (FC) (Pseudomonas aeruginosa [12]): 4
fold change (FC) (Acinetobacter baumannii [13]): 4
MIC (Acinetobacter baumannii [14]): > 128 µg/mL
MIC (Escherichia coli [15]): > 128 µg/mL
MIC (Staphylococcus aureus): > 128 µg/mL
Activity (Pseudomonas aeruginosa [16]): Active
MIC (Pseudomonas aeruginosa [17]): 64 µg/mL (≈ 76.5 µM)
MIC (Pseudomonas aeruginosa [18]): > 128 µg/mL
MIC (Pseudomonas aeruginosa [19]): > 128 µg/mL
MIC (Pseudomonas aeruginosa [20]): 0.125 µg/mL
MIC (Acinetobacter baumannii [21]): 8 µg/mL
MIC (Enterobacter cloacae): > 128 µg/mL
FIC (Klebsiella pneumoniae): 0.5
